Results reported in ChEMBL document CHEMBL1138778, “Effects of altering the electronics of 2-methoxyestradiol on cell proliferation, on cytotoxicity in human cancer cell cultures, and on tubulin polymerization” (J Med Chem, 2004).

Columns and labels:
HOP-62 = assay: Growth inhibitory concentration against human lung cancer HOP-62 cell line; format: functional
Outline: (§1)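 Screen over 10^-4 to 10^-8 M in a human cancer cell line panel. GI50 is the concentration giving 50% growth inhibition of the individual cell line.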

UACC-62 = assay: Growth inhibitory concentration required against human melanoma UACC-62 cancer cell line; format: functional; outline: as §1
HCT-116 = assay: Growth inhibitory concentration against human colon cancer HCT116 cell line; format: functional; outline: as §1
MDA-MB-435 = assay: Growth inhibitory concentration required against human breast MDA-MB-435 cancer cell line; format: functional; outline: as §1
[1] = Average concentration required for 50% growth inhibition of human cancer cell line (tested); format: functional; conditions: Cancer cell lines
Outline: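 Mean graph midpoint: average of the individual cell line GI50 values across all cancer lines screened over 10^-4 to 10^-8 M. GI50 values falling outside this range were set to 10^-8 M (below) or 10^-4 M (above).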

MDA-MB-231 = assay: Inhibitory concentration against growth of MDA-MB-231 cancer cell line; format: functional, cell-based; conditions: Homo sapiens
Outline: (§2)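 MDA-MB-231 cells in DMEM/F12 (1:1) with 10% FBS, seeded at 1000 cells/well and attached overnight. Cells were exposed to compound for 48 h. Proliferation was read by BrdU-incorporation colorimetric ELISA or by cell counting, in triplicate, with experiments repeated at least twice.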

Tubulin = Tubulin (Bos taurus, UniProt Q6B856+Q862L2+Q862F3); assay: Inhibitory concentration against bovine tubulin polymerization; format: functional
Outline: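 Bovine brain tubulin, 1.2 mg/mL (12 μM), was preincubated with a range of compound concentrations and then chilled on ice. GTP was added and assembly followed by turbidity at 350 nm for 20 min at 26 °C. IC50 is the concentration halving assembly at 20 min, from at least two independent assays.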

HUVEC = assay: Inhibitory concentration required against growth of HUVEC […] cell line; format: functional, cell-based; conditions: Homo sapiens
Outline: as §2, with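 “HUVEC, used up to five passages” for “MDA-MB-231 cells”, “EGM” for “DMEM/F12 (1:1)”, “bovine brain extract and antibiotic-antimycotic,” for “10% FBS,”, “3000” for “1000”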

SN12C = assay: Growth inhibitory concentration required for against human renal SN12C cancer cell line; format: functional; outline: as §1
SF-539 = assay: Growth inhibitory concentration required against human CNS SF-539 cancer cell line; format: functional; outline: as §1
OVCAR-3 = assay: Growth inhibitory concentration required against human ovarian OVCAR-3 cancer cell line; format: functional; outline: as §1
DU-145 = assay: Growth inhibitory concentration required against human prostate DU-145 cancer cell line; format: functional; outline: as §1

Compound | GI50 (HCT-116) [µM] | GI50 (MDA-MB-435) [µM] | IC50 (MDA-MB-231) [µM] | IC50 (Tubulin) [µM] | GI50 (OVCAR-3) [µM] | GI50 (DU-145) [µM] | GI50 (HOP-62) [µM] | GI50 (UACC-62) [µM] | GI50 [1] [µM] | IC50 (HUVEC) [µM] | GI50 (SN12C) [µM] | GI50 (SF-539) [µM]
CCC(=O)c1cc2c(cc1O)CC[C@@H]1[C@@H]2CC[C@]2(C)[C@@H](O)CC[C@@H]12 | 9.3 | 2.4 | 15.8 | > 40 | 4 | 15.5 | 15.1 | 11.5 | 12 | 22.5 | 13.8 | 11.7
C/C(COc1cc2c(cc1O)CC[C@@H]1[C@@H]2CC[C@]2(C)[C@@H](O)CC[C@@H]12)=N/O | 18.2 | 24 |  | > 40 | 20.4 | 29.5 | 23.4 | 15.5 | 24 |  | 27.5 | 20.9
COc1cc2c(cc1O)CCC1[C@@H]2CC[C@@]2(C)[C@H]1CCC2(F)F (single isomer, unassigned) | 66.1 | 35.5 | 70.8 | > 40 | 43.7 | 56.2 | 81.3 | 58.9 | 40.7 | 58.3 | 24.5 | 31.6
CN(C)CCC/N=C/c1cc2c(cc1O)CC[C@@H]1[C@@H]2CC[C@]2(C)[C@@H](O)CC[C@@H]12 | 12.6 | 22.9 |  | > 40 | 19.5 | 20.9 | 21.4 | 13.8 | 20 |  | 25.7 | 18.2
C=C1CC[C@H]2[C@@H]3CCc4cc(O)c(OCC)cc4[C@H]3CC[C@]12C | 0.6 | 0.08 | 0.7 | 2.9 | 0.28 | 0.47 | 0.56 | 0.54 | 0.79 | 0.26 | 0.19 | 0.12
C=CCc1cc2c(cc1O)CC[C@@H]1[C@@H]2CC[C@]2(C)[C@@H](O)CC[C@@H]12 | 14.1 | 15.1 | 33.4 | > 40 | 21.9 | 24 | 13.8 | 13.2 | 18.2 | 8.51 | 18.2 | 21.9
COc1cc2c(cc1O)CC[C@@H]1[C@@H]2CC[C@@]2(C)[C@H]1CC[C@@]2(O)C(F)(F)F | 22.4 | 16.2 | 49.3 | > 40 | 15.8 | 18.2 |  | 18.2 | 19.5 | 40 | 24.5 | 19.5
CCOc1cc2c(cc1O)CC[C@@H]1[C@@H]2CC[C@]2(C)[C@@H](O)CC[C@@H]12 |  |  | 0.55 |  |  |  |  |  |  | 0.12 |  | 
CCOc1cc2c(cc1O)CC[C@@H]1[C@@H]2CC[C@@]2(C)[C@H]1CC[C@]2(C)O | 3.5 | 1.3 | 18.4 | 4.8 | 2.8 | 5.2 | 5 | 3.74 | 4.7 | 5.7 | 4.5 | 2.8
CC(=O)c1cc2c(cc1O)CC[C@@H]1[C@@H]2CC[C@]2(C)[C@@H](O)CC[C@@H]12 |  | 4.3 | 13.6 | > 20 | 25.7 | 55 | 5.4 | 24.5 | 17.4 | 15.6 | 53.7 | 18.6
C[C@]12CC[C@@H]3c4ccc(O)cc4CCC3[C@@H]1CCC2(F)F (single isomer, unassigned) | 14.5 | 15.8 | 54.4 | > 40 | 11 | 16.6 | 19.5 | 14.1 | 16.6 | 6.6 | 18.6 | 17.4

More lines, main results first:

GI50 (HCT-116) [µM] | GI50 (MDA-MB-435) [µM] | IC50 (MDA-MB-231) [µM] | IC50 (Tubulin) [µM] | GI50 (OVCAR-3) [µM] | GI50 (DU-145) [µM] | Compound | GI50 (HOP-62) [µM] | GI50 (UACC-62) [µM] | GI50 [1] [µM] | IC50 (HUVEC) [µM] | GI50 (SN12C) [µM] | GI50 (SF-539) [µM]
33.1 | 7.8 | 54 | > 40 | 40.7 | 64.6 | COCc1cc2c(cc1O)CC[C@@H]1[C@@H]2CC[C@]2(C)[C@@H](O)CC[C@@H]12 | 83.2 | 24.5 | 38 | 28.8 | 56.2 | 33.9
12.3 | 16.2 |  | > 40 | 14.5 | 16.6 | C[C@]12CC[C@@H]3c4cc(/C=N/C5CC5)c(O)cc4CC[C@H]3[C@@H]1CC[C@@H]2O | 24 | 16.2 | 16.6 |  | 70.8 | 17
17.8 | 12 | 47.5 | > 40 | 13.2 | 14.5 | C[C@]12CC[C@@H]3c4cc(C(F)(F)C(F)(F)F)c(O)cc4CC[C@H]3[C@@H]1CC[C@@H]2O |  | 13.8 | 18.6 | 25 | 16.6 | 18.2
4.3 | 0.3 | 5.99 | 11 | 1.5 | 4.1 | CC#Cc1cc2c(cc1O)CC[C@@H]1[C@@H]2CC[C@@]2(C)[C@H]1CC[C@]2(C)O | 3.1 | 4 | 3.2 | 1.94 | 7.4 | 2.6
0.7 | 0.19 | 7.14 | 5.6 | 0.66 | 2 | C[C@]1(O)CC[C@H]2[C@@H]3CCc4cc(O)ccc4[C@H]3CC[C@@]21C | 18.2 | 1.48 | 2.5 | 3.09 | 10.2 | 0.35
 |  | 3.99 |  |  |  | CC#Cc1cc2c(cc1O)CC[C@@H]1[C@@H]2CC[C@]2(C)[C@@H](O)CC[C@@H]12 |  |  |  | 0.52 |  | 
10.7 | 20.9 | 95.9 | > 40 | 1.9 | 13.8 | CC(=O)Oc1cc2c(cc1C(C)(F)F)[C@H]1CC[C@]3(C)[C@@H](OC(C)=O)CC[C@H]3[C@@H]1CC2 | 31.6 | 12.3 | 11.7 | 32.3 | 27.5 | 20
2.8 | 1.4 | 3.33 | > 40 | 7.1 | 12.3 | COc1cc2c(cc1O)CC[C@@H]1[C@@H]2CC[C@@]2(C)[C@H]1CC[C@]2(C)O | 15.2 | 6.3 | 10.2 | 2.4 | 7.8 | 6.9
74.1 | 24 | 99.2 | > 40 | 31.6 | 70.8 | C[C@]12CC[C@@H]3c4cc(CO)c(O)cc4CC[C@H]3[C@@H]1CC[C@@H]2O | 72.4 | 23.4 | 34.7 | 7.73 | 63.1 | 38
17 | 16.2 | 47.2 | > 40 | 14.1 | 5.1 | COc1cc2c(cc1O)CC[C@@H]1[C@@H]2CC[C@@]2(C)[C@H]1CC[C@]2(C)[C@H](O)c1ccccc1 | 18.2 | 13.5 | 14.5 | 21 | 14.1 | 17.8
